≈ marks a conversion by molar mass, not a printed value. Blank lines part the entries; values can stand above or below the compound they belong to.
Experiments:
Human rhinovirus sp. [1] = assay: Concentration inhibiting 50% of the serotypes tested to 50% of the viral concentration of untreated controls following 72 hr of exposure; type: functional
In short: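 Tissue culture infectious dose (TCID50) assay against a panel of 10 human rhinovirus serotypes. For each serotype, the viral concentration was compared with untreated controls after 72 h of compound exposure. MIC50 is the compound concentration at which half of the serotypes tested are reduced to 50% of the untreated-control viral concentration.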

[2] = Metabolic stability expressed as half life values was monitored in vitro liver microsomal assay.; type: ADME, Microsome; conditions: liver microsomes
Human rhinovirus sp. [3] = assay: Minimum inhibitory concentration on HRV serotype 15; type: functional
Human rhinovirus sp. [4] = assay: Minimum inhibitory concentration on HRV serotype 16; type: functional
Human rhinovirus sp. [5] = assay: Minimum inhibitory concentration on HRV serotype 19; type: functional
Human rhinovirus sp. [6] = assay: Minimum inhibitory concentration on HRV serotype 64; type: functional
Human rhinovirus sp. [7] = assay: Minimum inhibitory concentration on HRV serotype 66; type: functional
Human rhinovirus sp. [8] = assay: Minimum inhibitory concentration on HRV serotype 67; type: functional
Human rhinovirus sp. [9] = assay: Minimum inhibitory concentration on HRV serotype 68; type: functional
Human rhinovirus sp. [10] = assay: Minimum inhibitory concentration on HRV serotype 71; type: functional
Human rhinovirus sp. [11] = assay: Minimum inhibitory concentration on HRV serotype 73; type: functional
Human rhinovirus sp. [12] = assay: Minimum inhibitory concentration on HRV serotype 75; type: functional
Human rhinovirus sp. [13] = assay: Minimum inhibitory concentration on HRV serotype 76; type: functional
In short: (§1)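 Tested in a tissue culture infectious dose (TCID50) assay with 72 h compound exposure. Activity is read as the concentration that holds virus to 50% of the titer of untreated controls.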

Human rhinovirus sp. [14] = assay: Minimum inhibitory concentration on HRV serotype 78; type: functional; in short: as §1
Human rhinovirus sp. [15] = assay: Minimum inhibitory concentration on HRV serotype 79; type: functional; in short: as §1
Human rhinovirus sp. [16] = assay: Minimum inhibitory concentration on HRV serotype 80; type: functional; in short: as §1
Human rhinovirus sp. [17] = assay: Minimum inhibitory concentration on HRV serotype 81; type: functional; in short: as §1
Human rhinovirus sp. [18] = assay: Minimum inhibitory concentration on HRV serotype 82; type: functional; in short: as §1
Human rhinovirus sp. [19] = assay: Minimum inhibitory concentration on HRV serotype 83; type: functional; in short: as §1
Human rhinovirus sp. [20] = assay: Minimum inhibitory concentration on HRV serotype 84; type: functional; in short: as §1
Human rhinovirus sp. [21] = assay: Minimum inhibitory concentration on HRV serotype 85; type: functional; in short: as §1
Human rhinovirus sp. [22] = assay: Minimum inhibitory concentration on HRV serotype 88; type: functional; in short: as §1
Human rhinovirus sp. [23] = assay: Minimum inhibitory concentration on HRV serotype 89; type: functional; in short: as §1
Human rhinovirus sp. [24] = assay: Minimum inhibitory concentration on HRV serotype 9; type: functional; in short: as §1
Human rhinovirus sp. [25] = assay: Minimum inhibitory concentration on HRV serotype 90; type: functional; in short: as §1
Human rhinovirus sp. [26] = assay: Minimum inhibitory concentration on HRV serotype 92; type: functional; in short: as §1
Human rhinovirus sp. [27] = assay: Minimum inhibitory concentration on HRV serotype 96; type: functional; in short: as §1
Human rhinovirus sp. [28] = assay: Minimum inhibitory concentration on HRV serotype T39; type: functional; in short: as §1
Human rhinovirus sp. [29] = assay: Minimum inhibitory concentration on HRV serotype 100; type: functional
Human rhinovirus sp. [30] = assay: Minimum inhibitory concentration on HRV serotype 36; type: functional
Human rhinovirus sp. [31] = assay: Minimum inhibitory concentration on HRV serotype 38; type: functional
Human rhinovirus sp. [32] = assay: Minimum inhibitory concentration on HRV serotype 39; type: functional
Human rhinovirus sp. [33] = assay: Minimum inhibitory concentration on HRV serotype 40; type: functional
Human rhinovirus sp. [34] = assay: Minimum inhibitory concentration on HRV serotype 43; type: functional
Human rhinovirus sp. [35] = assay: Minimum inhibitory concentration on HRV serotype 44; type: functional
Human rhinovirus sp. [36] = assay: Minimum inhibitory concentration on HRV serotype 46; type: functional
Human rhinovirus sp. [37] = assay: Minimum inhibitory concentration on HRV serotype 47; type: functional
Human rhinovirus sp. [38] = assay: Minimum inhibitory concentration on HRV serotype 49; type: functional
Human rhinovirus sp. [39] = assay: Minimum inhibitory concentration on HRV serotype 50; type: functional
Human rhinovirus sp. [40] = assay: Minimum inhibitory concentration on HRV serotype 51; type: functional
Human rhinovirus sp. [41] = assay: Minimum inhibitory concentration on HRV serotype 55; type: functional
Human rhinovirus sp. [42] = assay: Minimum inhibitory concentration on HRV serotype 56; type: functional
Human rhinovirus sp. [43] = assay: Minimum inhibitory concentration on HRV serotype 57; type: functional
Human rhinovirus sp. [44] = assay: Minimum inhibitory concentration on HRV serotype 58; type: functional
Human rhinovirus sp. [45] = assay: Minimum inhibitory concentration on HRV serotype 61; type: functional
Human rhinovirus sp. [46] = assay: Minimum inhibitory concentration on HRV serotype 62; type: functional
Human rhinovirus sp. [47] = assay: Minimum inhibitory concentration on HRV serotype 63; type: functional
Human rhinovirus sp. [48] = assay: Minimum inhibitory concentration on HRV serotype 20; type: functional
Human rhinovirus sp. [49] = assay: Minimum inhibitory concentration on HRV serotype 21; type: functional
Human rhinovirus sp. [50] = assay: Minimum inhibitory concentration on HRV serotype 22; type: functional
Human rhinovirus sp. [51] = assay: Minimum inhibitory concentration on HRV serotype 24; type: functional
Human rhinovirus sp. [52] = assay: Minimum inhibitory concentration on HRV serotype 25; type: functional
Human rhinovirus sp. [53] = assay: Minimum inhibitory concentration on HRV serotype 28; type: functional
Human rhinovirus sp. [54] = assay: Minimum inhibitory concentration on HRV serotype 29; type: functional
Human rhinovirus sp. [55] = assay: Minimum inhibitory concentration on HRV serotype 30; type: functional
Human rhinovirus sp. [56] = assay: Minimum inhibitory concentration on HRV serotype 32; type: functional
Human rhinovirus sp. [57] = assay: Minimum inhibitory concentration on HRV serotype 33; type: functional
Human rhinovirus sp. [58] = assay: Minimum inhibitory concentration on HRV serotype 34; type: functional
Human rhinovirus sp. [59] = assay: Minimum inhibitory concentration on HRV serotype 1A; type: functional
Human rhinovirus sp. [60] = assay: Minimum inhibitory concentration on HRV serotype 1B; type: functional
Human rhinovirus sp. [61] = assay: Minimum inhibitory concentration on HRV serotype 2; type: functional
Human rhinovirus sp. [62] = assay: Minimum inhibitory concentration on HRV serotype 11; type: functional
Human rhinovirus sp. [63] = assay: Minimum inhibitory concentration on HRV serotype 35; type: functional
Human rhinovirus sp. [64] = assay: Minimum inhibitory concentration on HRV serotype 7; type: functional
Human rhinovirus sp. [65] = assay: Minimum inhibitory concentration on HRV serotype 23; type: functional
Human rhinovirus sp. [66] = assay: Minimum inhibitory concentration on HRV serotype 53; type: functional

SMILES: Cc1cc(CCCOc2c(C)cc(-c3ccccc3F)cc2C)on1
MIC50 (Human rhinovirus sp. [1]): 0.11 µM (≈ 0.0373 µg/mL)

SMILES: Cc1ccc(-c2cc(C)c(OCCCc3cc(C)no3)c(C)c2)cc1
half-life [2]: > 3.33 h | MIC50 (Human rhinovirus sp. [1]): 0.12 µM (≈ 0.0403 µg/mL)

SMILES: Cc1cc(CCCCCOc2c(Cl)cc(C3=NCCO3)cc2Cl)on1 [WIN-54954]
MIC (Human rhinovirus sp. [3]): 0.49 mg/L (≈ 1.28 µM) | MIC (Human rhinovirus sp. [4]): 0.639 mg/L (≈ 1.67 µM) | MIC (Human rhinovirus sp. [5]): 0.178 mg/L (≈ 0.464 µM) | MIC (Human rhinovirus sp. [6]): 0.497 mg/L (≈ 1.3 µM) | MIC (Human rhinovirus sp. [7]): 0.069 mg/L (≈ 0.18 µM) | MIC (Human rhinovirus sp. [8]): 0.169 mg/L (≈ 0.441 µM) | MIC (Human rhinovirus sp. [9]): 0.032 mg/L (≈ 0.0835 µM) | MIC (Human rhinovirus sp. [10]): 0.018 mg/L (≈ 0.047 µM) | MIC (Human rhinovirus sp. [11]): 0.242 mg/L (≈ 0.631 µM) | MIC (Human rhinovirus sp. [12]): 0.157 mg/L (≈ 0.41 µM) | MIC (Human rhinovirus sp. [13]): 0.102 mg/L (≈ 0.266 µM) | MIC (Human rhinovirus sp. [14]): 0.081 mg/L (≈ 0.211 µM) | MIC (Human rhinovirus sp. [15]): 0.028 mg/L (≈ 0.0731 µM) | MIC (Human rhinovirus sp. [16]): 0.124 mg/L (≈ 0.324 µM) | MIC (Human rhinovirus sp. [17]): 0.416 mg/L (≈ 1.09 µM) | MIC (Human rhinovirus sp. [18]): 0.245 mg/L (≈ 0.639 µM) | MIC (Human rhinovirus sp. [19]): 0.018 mg/L (≈ 0.047 µM) | MIC (Human rhinovirus sp. [20]): > 3 mg/L | MIC (Human rhinovirus sp. [21]): 0.043 mg/L (≈ 0.112 µM) | MIC50 (Human rhinovirus sp. [1]): 0.78 µM (≈ 0.299 µg/mL) | MIC (Human rhinovirus sp. [22]): 0.084 mg/L (≈ 0.219 µM) | MIC (Human rhinovirus sp. [23]): 0.034 mg/L (≈ 0.0887 µM) | MIC (Human rhinovirus sp. [24]): 0.187 mg/L (≈ 0.488 µM) | MIC (Human rhinovirus sp. [25]): 0.191 mg/L (≈ 0.498 µM) | MIC (Human rhinovirus sp. [26]): 0.002 mg/L (≈ 0.00522 µM) | MIC (Human rhinovirus sp. [27]): 0.091 mg/L (≈ 0.237 µM) | MIC (Human rhinovirus sp. [28]): 0.299 mg/L (≈ 0.78 µM) | MIC (Human rhinovirus sp. [29]): 0.025 mg/L (≈ 0.0652 µM) | MIC (Human rhinovirus sp. [30]): 0.073 mg/L (≈ 0.19 µM) | MIC (Human rhinovirus sp. [31]): 0.078 mg/L (≈ 0.204 µM) | MIC (Human rhinovirus sp. [32]): 0.347 mg/L (≈ 0.905 µM) | MIC (Human rhinovirus sp. [33]): 0.053 mg/L (≈ 0.138 µM) | MIC (Human rhinovirus sp. [34]): 0.283 mg/L (≈ 0.738 µM) | MIC (Human rhinovirus sp. [35]): 0.119 mg/L (≈ 0.31 µM) | MIC (Human rhinovirus sp. [36]): 0.143 mg/L (≈ 0.373 µM) | MIC (Human rhinovirus sp. [37]): 0.015 mg/L (≈ 0.0391 µM) | MIC (Human rhinovirus sp. [38]): 0.16 mg/L (≈ 0.417 µM) | MIC (Human rhinovirus sp. [39]): 0.47 mg/L (≈ 1.23 µM) | MIC (Human rhinovirus sp. [40]): 0.033 mg/L (≈ 0.0861 µM) | MIC (Human rhinovirus sp. [41]): 0.02 mg/L (≈ 0.0522 µM) | MIC (Human rhinovirus sp. [42]): 0.099 mg/L (≈ 0.258 µM) | MIC (Human rhinovirus sp. [43]): 0.156 mg/L (≈ 0.407 µM) | MIC (Human rhinovirus sp. [44]): 0.028 mg/L (≈ 0.0731 µM) | MIC (Human rhinovirus sp. [45]): 0.127 mg/L (≈ 0.331 µM) | MIC (Human rhinovirus sp. [46]): 0.115 mg/L (≈ 0.3 µM) | MIC (Human rhinovirus sp. [47]): 0.101 mg/L (≈ 0.264 µM) | MIC (Human rhinovirus sp. [48]): 0.037 mg/L (≈ 0.0965 µM) | MIC (Human rhinovirus sp. [49]): 0.031 mg/L (≈ 0.0809 µM) | MIC (Human rhinovirus sp. [50]): 0.027 mg/L (≈ 0.0704 µM) | MIC (Human rhinovirus sp. [51]): 0.175 mg/L (≈ 0.457 µM) | MIC (Human rhinovirus sp. [52]): 0.072 mg/L (≈ 0.188 µM) | MIC (Human rhinovirus sp. [53]): 0.116 mg/L (≈ 0.303 µM) | MIC (Human rhinovirus sp. [54]): 0.295 mg/L (≈ 0.77 µM) | MIC (Human rhinovirus sp. [55]): 0.156 mg/L (≈ 0.407 µM) | MIC (Human rhinovirus sp. [56]): 0.269 mg/L (≈ 0.702 µM) | MIC (Human rhinovirus sp. [57]): 0.107 mg/L (≈ 0.279 µM) | MIC (Human rhinovirus sp. [58]): 0.072 mg/L (≈ 0.188 µM) | MIC (Human rhinovirus sp. [59]): 0.419 mg/L (≈ 1.09 µM) | MIC (Human rhinovirus sp. [60]): 0.105 mg/L (≈ 0.274 µM) | MIC (Human rhinovirus sp. [61]): 0.058 mg/L (≈ 0.151 µM) | MIC (Human rhinovirus sp. [62]): 0.102 mg/L (≈ 0.266 µM) | MIC (Human rhinovirus sp. [63]): 0.036 mg/L (≈ 0.0939 µM) | MIC (Human rhinovirus sp. [64]): 0.035 mg/L (≈ 0.0913 µM) | MIC (Human rhinovirus sp. [65]): 0.451 mg/L (≈ 1.18 µM) | MIC (Human rhinovirus sp. [66]): 0.355 mg/L (≈ 0.926 µM)

The next lines start with the values.

MIC50 (Human rhinovirus sp. [1]): 0.23 µM (≈ 0.0808 µg/mL)
SMILES: COc1cccc(-c2cc(C)c(OCCCc3cc(C)no3)c(C)c2)c1

MIC50 (Human rhinovirus sp. [1]): 0.44 µM (≈ 0.148 µg/mL)
SMILES: Cc1cc(CCCOc2c(C)cc(-c3cccc(O)c3)cc2C)on1

MIC50 (Human rhinovirus sp. [1]): 0.23 µM (≈ 0.0808 µg/mL)
SMILES: Cc1cc(CCCOc2c(C)cc(-c3cccc(CO)c3)cc2C)on1
